Screens deposited in PubChem BioAssay by several laboratories.
SR-BI DiI inh: mouse SR-BI HDL lipid transfer inhibition; inhibition, % at 12.5 µM; AID 488896; ldlA[mSR-BI] CHO cells, DiI-HDL uptake fluorescence, 3 h; Q61009; 320,000 compounds, 0.96% hits;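 active = mean replicate inhibition of at least 70% and a set share of replicates each scoring 70 or more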;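 also: 0% = median of neutral control wells and 100% = median of positive control wells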
SMARCA2 act: SMARCA2 function activation, primary screen; MG213 cells, MMTV-luciferase reporter, dexamethasone, overnight; activation, % at 9.1 µM; 370,000 compounds, 1% hits; AID 652017; in the data active = activation above about 7.8%;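 also: 0% = vehicle wells and 100% = reference activator wells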
Yeast superoxide: yeast age-related superoxide inhibition as caloric restriction mimetic; S. cerevisiae aged cells, superoxide DHE fluorescence; hits give low values; superoxide response (% of plate mean), % at 10 µM; 330,000 compounds, 0.18% hits;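 active = superoxide response under a set limit, about three screen SD below normal, cut at about 65% in these data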;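 also: yeast aged for seven days with compound at 30 °C before DHE staining; 100% = average MFI of all compound-treated wells on the plate with controls excluded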
SR-BI uptake up: SR-BI HDL lipid transfer activation; CHO ldlA[mSR-BI] cells, DiI-HDL uptake fluorescence, 3 h; 100 = double the neutral-control signal; activation, % at 12.5 µM; 320,000 compounds, 0.096% hits; AID 504775;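 active = mean replicate activation of at least 60% and every replicate at or above 60%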;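 also: 0% = median plate neutral-control signal and 100% = twice that signal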
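Assay system: CHO ldlA[mSR-BI] cells, LDL receptor-null, SR-BI overexpressing; medium: Ham's F12 with 0.5% BSA, HEPES 25 mM, pH 7.4; also added: DiI-HDL 10 µg/mL; timing: 3 h uptake period with compound, 37 °C; signal: DiI fluorescence, bottom read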
Hep lipid drop: hepatic lipid droplet formation modulation. AML12 mouse hepatocytes, oleate lipid droplets, BODIPY imaging. inhibition, % at 6.5 µM. 240,000 compounds, 0.4% hits. AID 1656;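 active = lipid droplet intensity inhibited by at least 50%, with more than 500 cells counted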
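material = mouse AML12 hepatocyte cell line, fixed after treatment | also added = 100 µM oleic acid challenge | doses = compound at 6.5 µM only | schedule = overnight exposure | technique = Image-based BODIPY and DAPI two-channel analysis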
AHR activator: activates the human aryl hydrocarbon receptor; AHR-responsive luciferase reporter cells, luminescence; activation, % at 5 µM; 320,000 compounds, 2.5% hits; in the data active = activation above about 47%;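 also: 0% = vehicle wells and 100% = reference agonist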
Target sequence (P35869 whole entry, looked up): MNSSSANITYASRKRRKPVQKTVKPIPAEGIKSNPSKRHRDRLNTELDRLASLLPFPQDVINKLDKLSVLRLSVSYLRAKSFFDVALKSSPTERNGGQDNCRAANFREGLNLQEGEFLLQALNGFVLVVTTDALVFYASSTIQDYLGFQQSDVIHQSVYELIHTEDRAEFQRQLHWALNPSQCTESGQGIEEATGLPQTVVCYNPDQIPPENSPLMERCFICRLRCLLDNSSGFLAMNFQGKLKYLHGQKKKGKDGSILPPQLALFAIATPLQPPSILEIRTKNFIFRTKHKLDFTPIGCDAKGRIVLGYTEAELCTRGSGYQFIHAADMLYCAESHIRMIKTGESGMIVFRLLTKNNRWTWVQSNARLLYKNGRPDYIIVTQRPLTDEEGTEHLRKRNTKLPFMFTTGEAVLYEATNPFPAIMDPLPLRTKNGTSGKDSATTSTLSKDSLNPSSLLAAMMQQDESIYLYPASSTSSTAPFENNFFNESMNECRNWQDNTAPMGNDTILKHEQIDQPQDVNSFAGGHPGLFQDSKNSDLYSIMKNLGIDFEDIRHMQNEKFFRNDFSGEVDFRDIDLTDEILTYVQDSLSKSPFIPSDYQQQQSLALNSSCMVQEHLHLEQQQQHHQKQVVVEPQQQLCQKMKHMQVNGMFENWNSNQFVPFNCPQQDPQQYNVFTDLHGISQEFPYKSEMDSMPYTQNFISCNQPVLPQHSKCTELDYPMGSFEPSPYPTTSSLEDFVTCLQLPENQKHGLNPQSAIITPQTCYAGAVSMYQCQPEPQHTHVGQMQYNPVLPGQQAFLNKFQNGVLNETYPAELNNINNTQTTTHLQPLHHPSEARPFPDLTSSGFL
SMARCA2 conf: SMARCA2 activation, confirmation screen. shares compounds with SMARCA2 act. MG213 cells, MMTV-luciferase with dexamethasone, luminescence, overnight; MG213 cells expressing E1A, Rb sequestered; DMSO wells 0%, reference activator 100%. activation, % at 9.1 µM. 3,500 compounds, 30% hits. AID 652260;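 active = activation above its plate's cutoff, the mean activation of tested wells plus 3 SD, cut at about 7.9% in these data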
VP16 Luc act: GAL4-VP16 reporter activation counter-screen; activation, % at 9.1 µM; AID 686939; HEK293 GAL4-VP16 pG5luc reporter, luciferase luminescence; scaled: DMSO wells 0%, SAHA wells 100%; 3,500 compounds, 41% hits; shares compounds with SMARCA2 act;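 active = activation above the solvent-only control well mean plus 3 SD, averaged across control plates, cut at about 5.2% in these data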
* = called active by the depositor; nt = no result given. Only some compounds are listed: those with a hit (about 4.3% of all), similar ones and a draw of the others.

SMILES	SR-BI DiI inh	SMARCA2 act	Yeast superoxide	SR-BI uptake up	Hep lipid drop	AHR activator	SMARCA2 conf	VP16 Luc act
CC(C)c1cc(C(=O)NCc2ccco2)no1	-7	9.0*	100	7	-10	14	8	7.3*
CC(=O)Nc1cccc(-c2cc(NC(C)=O)c3ncc(-c4cccc(C(C)=O)c4)n3c2)c1	nt	8.9*	nt	nt	nt	nt	4	1
C/C(=N/OCc1ccc(Br)cc1)c1ccccn1	17	9.1*	94	-17	1	9	7	8.7*
CCCCN(CC)CCCNC(=O)c1cc2c(=O)n(CC)c3ccccc3c2s1	34	14*	108	-34	-29	4	3	8.1*
N#Cc1ccc(NC(=O)OC2CC3CC2[C@H]2CCCCN2C3)cc1 (stereo partly specified)	nt	-2	nt	nt	nt	nt	nt	nt
CCOC(=O)N1C(=O)C[C@](Sc2ccc(OC)cc2)(C(=O)N2CCOCC2)[C@H]1c1ccc(OC)cc1	nt	1	nt	nt	nt	nt	nt	nt
CCOc1ccc(-n2c(SCC(=O)Nc3ccc(S(=O)(=O)Nc4nccs4)cc3)nnc2-c2ccncc2)cc1	nt	-4	nt	nt	nt	nt	nt	nt
CC(C)CN1C(=O)C[C@]2(C(=O)N(C)c3ccc(NS(=O)(=O)C4CCCCC4)cc32)C1c1ccccc1 (stereo partly specified)	nt	-3	nt	nt	nt	nt	nt	nt
Cc1cccc2nc(-c3ccccc3)c(-c3ccc(CN4CCC5(CC4)CNc4ccccc45)cc3)nc12	nt	2	nt	nt	nt	nt	nt	nt
CCN1CCN(C(=O)C2CCN(C(=O)Nc3ccccc3)CC2)CC1	-10	0	100	10	nt	-1	nt	nt
N#Cc1ccc(NC(=O)OC2CCC23CCC(c2ccccc2)CC3)cc1 (stereo unspecified)	nt	-3	nt	nt	nt	nt	nt	nt
Cc1cccc(Cn2ncc(Cl)c(Cl)c2=O)c1	-16	10*	129	16	nt	2	-3	0
COc1ccccc1Nc1nc(N)nc(CSC(=S)N2CCN(c3ccccc3)CC2)n1	44	8.7*	99	-44	-2	13	-7	0
COC(=O)c1ccc(-c2ccc(/C=N/N3C(=O)C4C5C=CC(C6CC56)C4C3=O)o2)cc1 (stereo unspecified)	-22	9.0*	80	22	12	12	1	5.9*
Cc1cc(=O)oc2cc(OCC(=O)NC3CCN(Cc4ccccc4)CC3)ccc12	15	0	110	-15	-8	-1	nt	nt
CN1CC=C(c2ccccc2)N(c2ccc(Br)cc2)C1=O	nt	6	nt	nt	nt	nt	nt	nt
O=C(Nc1cccc(Cl)c1)c1cnn2cccnc12	28	8.1*	101	-28	-5	21	8.3*	12*
Nc1ccc(S(=O)(=O)NC2(C(F)(F)F)NC(=O)N(Cc3ccccc3)C2=O)cc1 (stereo unspecified)	nt	8.0*	90	nt	-3	1	-5	0
COc1ccc(S(=O)(=O)N2Cc3ccccc3CC2C(=O)Nc2nccs2)cc1 (stereo unspecified)	-8	9.8*	129	8	nt	42	4	3
O=C(NCc1ccccc1)[C@@H]1CCCN1C(=O)[C@H]1CCCN1C(=O)c1ccc(F)c(C(F)(F)F)c1	nt	4	nt	nt	nt	nt	nt	nt
COc1ccc(NC(=O)Nc2cc(C)nn2-c2ccccc2)cc1	nt	-2	nt	nt	nt	nt	nt	nt
Cc1cc(N2CCN(CC(C)(C)O)C[C@H]2C)ccc1N1CCN(Cc2ccccc2)[C@@H](C)C1	nt	0	nt	nt	nt	nt	nt	nt
COc1ccc(CN2C(=O)c3ccnn3CC2(C)c2nnnn2-c2c(C)cccc2C)cc1 (stereo unspecified)	nt	-1	nt	nt	nt	nt	nt	nt
C#CCN1C(=O)[C@]2(OC[C@@H]3Cc4ccccc4[C@@H]3C=C2C)c2ccccc21	nt	-1	nt	nt	nt	nt	nt	nt
CCOC(=O)c1cnc2c(ccc3ccccc32)c1NCCCN(C)C	-25	19*	98	25	12	-1	40*	8.1*
CN(CCOC(=O)c1cc2ccccc2o1)C1CN(Cc2cn(Cc3ccccc3C(F)(F)F)nn2)S(=O)(=O)C1 (stereo unspecified)	nt	-2	nt	nt	nt	nt	nt	nt
